Data published in ChEMBL document CHEMBL1137403, “Discovery of 2-[4-{{2-(2S,5R)-2-cyano-5-ethynyl-1-pyrrolidinyl]-2-oxoethyl]amino]- 4-methyl-1-piperidinyl]-4-pyridinecarboxylic acid (ABT-279): a very potent, selective, effective, and well-tolerated inhibitor of dipeptidyl peptidase-IV, useful for the treatment of diabetes” (J Med Chem, 2006).
Active and inactive are the calls of the source. The rule behind the calls is not given here.

Experiments:
[1] = AUC in Sprague-Dawley rat at 5 mg/kg, iv; format: ADME, organism-based; design: dose 5 mg/kg, route intravenous; settings: plasma
In short: (§1)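 Single intravenous dose. Plasma drug exposure is reported as area under the curve in µg-hr/mL. It is listed in the same table as T1/2, Vss, Vβ and plasma clearance (CLp).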

[2] = Half life in Sprague-Dawley rat at 5 mg/kg, po; format: ADME, organism-based; design: dose 5 mg/kg, route oral; settings: in vivo
[3] = AUC in Beagle dog at 2.5 mg/kg, iv; format: ADME, organism-based, Canis lupus familiaris; design: dose 2.5 mg/kg, route intravenous; settings: plasma; in short: as §1
[4] = organism: Rattus norvegicus; assay: GLP1 level in Zucker rat after 10 mins; format: functional
In short: (§2)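 Female ZDF rats, 10 weeks old, fasted overnight, then dosed orally with vehicle or drug. Four hours after dosing (t = 0) they had free access for 4 h to a liquid mixed meal (Ensure). Plasma was sampled for drug level, active GLP-1, insulin, glucagon and glucose.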

[5] = Oral bioavailability in Beagle dog at 2.5 mg/kg, po; format: ADME, organism-based, Canis lupus familiaris; settings: in vivo
[6] = Volume of distribution in Beagle dog at 2.5 mg/kg, iv; format: ADME, organism-based, Canis lupus familiaris; design: dose 2.5 mg/kg, route intravenous; settings: in vivo, read-out: Vss
[7] = molecular target: Voltage-gated inwardly rectifying potassium channel KCNH2 (Homo sapiens, UniProt Q12809); assay: Binding affinity to hERG
[8] = AUC (0-24h) in dog; format: ADME, organism-based, Canis lupus familiaris; design: time < 24 hr; settings: plasma
[9] = Half life in cynomolgus monkey at 2.5 mg/kg, po; format: ADME, organism-based, Macaca fascicularis; design: dose 2.5 mg/kg, route oral; settings: in vivo
[10] = molecular target: Dipeptidyl peptidase 4 (Rattus norvegicus) (UniProt P14740); assay: Inhibition of Zucker rat plasma DPP4 after 4 hrs at 1 mg/kg; format: functional, organism-based; design: dose 1 mg/kg
In short: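 Female Zucker diabetic fatty rats, 10 weeks old, fasted overnight, then given a single oral dose of 1 mg/kg or vehicle. Plasma DPP-IV activity inhibition and plasma drug level were measured 4 h post-dose, at the point when the rats were given free access to a liquid mixed meal (Ensure).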

[11] = Plasma clearance in Beagle dog at 2.5 mg/kg, iv; format: ADME, organism-based, Canis lupus familiaris; design: dose 2.5 mg/kg, route intravenous
[12] = Drug level in Zucker rat plasma after 4 hrs at 1 mg/kg; format: ADME, organism-based; design: dose 1 mg/kg; settings: read-out: Drug uptake; in short: as §2
[13] = system: Mus musculus; assay: Clastogenicity in mouse upto 2000 mg/kg; format: functional, organism-based; design: dose 2000 mg/kg
In short: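 Murine in vivo clastogenicity test, dosed at up to 2000 mg/kg.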

[14] = Half life in Beagle dog at 2.5 mg/kg, iv; format: ADME, organism-based, Canis lupus familiaris; design: dose 2.5 mg/kg, route intravenous; settings: in vivo
[15] = Plasma clearance in cynomolgus monkey at 2.5 mg/kg, iv; format: ADME, organism-based, Macaca fascicularis; design: dose 2.5 mg/kg, route intravenous
[16] = Tmax in Beagle dog at 2.5 mg/kg, po; format: ADME, organism-based, Canis lupus familiaris; design: dose 2.5 mg/kg, route oral; settings: in vivo
[17] = molecular target: Cytochrome P450 3A4 (Homo sapiens, UniProt P08684); assay: Inhibition of CYP3A4; format: ADME
[18] = molecular target: Cytochrome P450 2D6 (Homo sapiens, UniProt P10635); assay: Inhibition of CYP2D6; format: ADME
[19] = Cmax in Sprague-Dawley rat at 5 mg/kg, po; format: ADME, organism-based; design: dose 5 mg/kg, route oral; settings: in vivo
[20] = Volume of distribution in terminal phase in cynomolgus monkey at 2.5 mg/kg, iv; format: ADME, organism-based, Macaca fascicularis; design: dose 2.5 mg/kg, route intravenous; settings: in vivo, read-out: Vbeta
[21] = system: Rattus norvegicus; assay: Electrocardiographic activity in rat upto 28 ug/ml, iv; format: functional, organism-based
In short: (§3)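 Hemodynamic and electrocardiographic profile recorded in anesthetized rats or dogs given the drug intravenously, at plasma concentrations up to 28 µg/mL.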

[22] = system: Canis familiaris; assay: Electrocardiographic activity in dog upto 28 ug/ml, iv; format: functional, organism-based; settings: Canis lupus familiaris; in short: as §3
[23] = Plasma clearance in Sprague-Dawley rat at 5 mg/kg, iv; format: ADME, organism-based; design: dose 5 mg/kg, route intravenous
[24] = Volume of distribution in terminal phase in Sprague-Dawley rat at 5 mg/kg, iv; format: ADME, organism-based; design: dose 5 mg/kg, route intravenous; settings: in vivo, read-out: Vbeta
[25] = organism: Rattus norvegicus; assay: Reduction in glucagon level in Zucker rat after 30 mins relative to control; format: functional; design: scale not given: the % may be the effect or the level left; in short: as §2
[26] = Volume of distribution in Sprague-Dawley rat at 5 mg/kg, iv; format: ADME, organism-based; design: dose 5 mg/kg, route intravenous; settings: in vivo, read-out: Vss
[27] = AUC (0-24h) in rat; format: ADME, organism-based; design: time < 24 hr; settings: plasma
[28] = organism: Rattus norvegicus; assay: Insulin level in Zucker rat after 10 mins; format: functional; in short: as §2

Chain of Voltage-gated inwardly rectifying potassium channel KCNH2 (Q12809 whole entry): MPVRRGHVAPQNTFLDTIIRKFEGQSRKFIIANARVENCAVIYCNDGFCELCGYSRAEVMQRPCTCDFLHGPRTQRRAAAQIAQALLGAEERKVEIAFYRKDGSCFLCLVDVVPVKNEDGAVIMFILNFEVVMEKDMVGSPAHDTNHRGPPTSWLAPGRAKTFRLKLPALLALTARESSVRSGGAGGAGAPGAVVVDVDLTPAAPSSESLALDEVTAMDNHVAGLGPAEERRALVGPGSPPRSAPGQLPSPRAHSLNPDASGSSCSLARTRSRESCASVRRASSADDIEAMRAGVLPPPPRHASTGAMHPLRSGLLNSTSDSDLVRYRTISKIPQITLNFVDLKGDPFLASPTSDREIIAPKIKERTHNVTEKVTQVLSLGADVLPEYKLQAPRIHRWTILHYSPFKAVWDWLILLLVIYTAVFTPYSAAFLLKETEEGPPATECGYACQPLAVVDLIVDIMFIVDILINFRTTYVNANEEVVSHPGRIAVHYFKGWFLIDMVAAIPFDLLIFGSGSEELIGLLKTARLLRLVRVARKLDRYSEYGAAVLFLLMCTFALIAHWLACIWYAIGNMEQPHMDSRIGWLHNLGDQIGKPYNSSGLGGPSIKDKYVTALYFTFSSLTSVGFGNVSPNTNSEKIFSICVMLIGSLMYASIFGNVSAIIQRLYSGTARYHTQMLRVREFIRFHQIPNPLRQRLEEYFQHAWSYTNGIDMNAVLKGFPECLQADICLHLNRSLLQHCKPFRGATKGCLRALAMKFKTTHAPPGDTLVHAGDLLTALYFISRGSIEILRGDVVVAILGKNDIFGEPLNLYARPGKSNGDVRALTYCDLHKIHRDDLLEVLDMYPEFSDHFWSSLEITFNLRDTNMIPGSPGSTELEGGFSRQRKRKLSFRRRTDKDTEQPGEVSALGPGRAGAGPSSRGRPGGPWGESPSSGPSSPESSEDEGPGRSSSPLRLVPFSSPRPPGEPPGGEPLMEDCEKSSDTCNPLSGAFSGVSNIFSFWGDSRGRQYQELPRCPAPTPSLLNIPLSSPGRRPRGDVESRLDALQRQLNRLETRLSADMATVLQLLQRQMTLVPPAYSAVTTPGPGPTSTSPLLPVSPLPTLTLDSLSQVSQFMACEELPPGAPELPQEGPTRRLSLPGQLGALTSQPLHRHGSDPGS
Chain of Cytochrome P450 3A4 (P08684 whole entry): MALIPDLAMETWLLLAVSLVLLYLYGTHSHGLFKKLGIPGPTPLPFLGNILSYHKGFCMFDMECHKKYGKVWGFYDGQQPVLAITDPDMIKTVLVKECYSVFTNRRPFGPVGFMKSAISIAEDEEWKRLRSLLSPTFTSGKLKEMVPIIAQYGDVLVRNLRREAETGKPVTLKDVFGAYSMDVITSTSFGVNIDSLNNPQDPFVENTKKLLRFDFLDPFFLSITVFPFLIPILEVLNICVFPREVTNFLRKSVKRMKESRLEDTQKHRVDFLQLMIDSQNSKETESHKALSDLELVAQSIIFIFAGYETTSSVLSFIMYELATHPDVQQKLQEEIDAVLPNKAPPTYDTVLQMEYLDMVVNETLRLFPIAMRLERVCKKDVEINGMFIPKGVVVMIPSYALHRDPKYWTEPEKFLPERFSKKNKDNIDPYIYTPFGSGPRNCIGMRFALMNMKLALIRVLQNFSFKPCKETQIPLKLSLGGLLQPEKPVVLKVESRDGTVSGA
Chain of Cytochrome P450 2D6 (P10635 whole entry): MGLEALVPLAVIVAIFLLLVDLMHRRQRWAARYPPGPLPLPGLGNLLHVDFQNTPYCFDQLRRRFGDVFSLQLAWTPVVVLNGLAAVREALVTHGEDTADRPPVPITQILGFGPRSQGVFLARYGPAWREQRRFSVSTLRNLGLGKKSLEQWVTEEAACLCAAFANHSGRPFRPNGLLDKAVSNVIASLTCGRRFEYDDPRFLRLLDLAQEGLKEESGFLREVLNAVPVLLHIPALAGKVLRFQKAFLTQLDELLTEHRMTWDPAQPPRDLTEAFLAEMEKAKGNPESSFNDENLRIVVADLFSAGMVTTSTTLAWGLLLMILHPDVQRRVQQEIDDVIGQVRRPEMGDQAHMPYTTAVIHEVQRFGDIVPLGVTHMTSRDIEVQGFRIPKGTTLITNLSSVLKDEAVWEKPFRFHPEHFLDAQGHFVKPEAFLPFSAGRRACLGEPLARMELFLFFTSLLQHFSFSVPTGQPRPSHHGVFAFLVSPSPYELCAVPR
Chain of Dipeptidyl peptidase 4 (Rattus norvegicus) (P14740 whole entry, looked up): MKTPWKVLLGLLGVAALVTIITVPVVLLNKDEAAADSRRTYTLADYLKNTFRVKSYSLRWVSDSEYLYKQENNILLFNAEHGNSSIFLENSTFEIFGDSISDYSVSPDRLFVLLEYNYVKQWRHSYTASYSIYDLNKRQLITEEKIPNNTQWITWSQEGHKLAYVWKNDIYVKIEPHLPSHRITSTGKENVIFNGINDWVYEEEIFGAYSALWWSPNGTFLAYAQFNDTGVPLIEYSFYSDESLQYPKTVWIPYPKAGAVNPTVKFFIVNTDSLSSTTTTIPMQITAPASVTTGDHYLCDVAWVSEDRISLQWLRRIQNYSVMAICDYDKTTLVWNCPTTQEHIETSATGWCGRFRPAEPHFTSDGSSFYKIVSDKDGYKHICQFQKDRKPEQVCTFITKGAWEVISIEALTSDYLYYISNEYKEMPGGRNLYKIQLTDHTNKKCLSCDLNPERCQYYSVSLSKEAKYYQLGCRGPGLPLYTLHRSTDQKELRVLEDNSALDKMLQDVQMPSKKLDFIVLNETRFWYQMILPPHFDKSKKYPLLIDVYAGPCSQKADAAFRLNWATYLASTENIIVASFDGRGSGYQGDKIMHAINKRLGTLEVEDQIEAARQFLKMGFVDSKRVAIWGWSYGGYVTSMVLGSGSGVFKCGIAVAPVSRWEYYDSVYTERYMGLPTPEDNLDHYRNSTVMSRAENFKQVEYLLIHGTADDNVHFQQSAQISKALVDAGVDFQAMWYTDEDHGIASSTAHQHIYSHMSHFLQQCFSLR

With C#C[C@H]1CC[C@@H](C#N)N1C(=O)CNC1(C)CCN(c2cc(C(=O)O)ccn2)CC1 the AUC [1] was 7.6 µg·h/mL, the half-life [2] was 4.7 h and the AUC [3] was 2.8 µg·h/mL. For the same molecule, the Activity [4] was 29 pM, the bioavailability [5] was 35.2% and the Vd [6] was 1.5 L/kg. The Ki [7] was > 45.1 µM, the AUC(0-t) at 24 h [8] was 36 µg·h/mL and the half-life [9] was 2 h. The inhibition [10] was 87%, the clearance [11] was 0.91 L/h/kg and the concentration at 4 h [12] was 0.018 µg/mL. For the same molecule, the Activity [13] was “inactive”, the half-life [14] was 6.4 h and the clearance [15] was 0.51 L/h/kg. For the same molecule, the Tmax [16] was 0.8 h, the IC50 [17] was > 30 µM and the IC50 [18] was > 30 µM. The Cmax [19] was 0.37 µg/mL, the Vd [20] was 1.3 L/kg and the Activity [21] was “Active”. For the same molecule, the Activity [22] was “Active”, the clearance [23] was 0.68 L/h/kg and the Vd [24] was 6.7 L/kg. It also gave an Activity [25] of 50%, a Vd [26] of 2.2 L/kg and an AUC(0-t) at 24 h [27] of 39 µg·h/mL. The Activity [28] was 39 ng/mL.
